Test results published in ChEMBL document CHEMBL4354825, “Design and Synthesis of Basic Selective Estrogen Receptor Degraders for Endocrine Therapy Resistant Breast Cancer” (J Med Chem, 2019).
The source made the active and inactive calls. The calls are words filed in the database; no cut-off is given here.

How the values were obtained:
[1] = biological target: T1, Estrogen receptor (Homo sapiens) (UniProt P03372); experiment: Induction of degradation of ERalpha in human MCF7:WS8 cells at 100 nM in presence of MG-132 incubated for 24 hrs by Western blot analysis; type: cell-based
T1 sequence (whole entry): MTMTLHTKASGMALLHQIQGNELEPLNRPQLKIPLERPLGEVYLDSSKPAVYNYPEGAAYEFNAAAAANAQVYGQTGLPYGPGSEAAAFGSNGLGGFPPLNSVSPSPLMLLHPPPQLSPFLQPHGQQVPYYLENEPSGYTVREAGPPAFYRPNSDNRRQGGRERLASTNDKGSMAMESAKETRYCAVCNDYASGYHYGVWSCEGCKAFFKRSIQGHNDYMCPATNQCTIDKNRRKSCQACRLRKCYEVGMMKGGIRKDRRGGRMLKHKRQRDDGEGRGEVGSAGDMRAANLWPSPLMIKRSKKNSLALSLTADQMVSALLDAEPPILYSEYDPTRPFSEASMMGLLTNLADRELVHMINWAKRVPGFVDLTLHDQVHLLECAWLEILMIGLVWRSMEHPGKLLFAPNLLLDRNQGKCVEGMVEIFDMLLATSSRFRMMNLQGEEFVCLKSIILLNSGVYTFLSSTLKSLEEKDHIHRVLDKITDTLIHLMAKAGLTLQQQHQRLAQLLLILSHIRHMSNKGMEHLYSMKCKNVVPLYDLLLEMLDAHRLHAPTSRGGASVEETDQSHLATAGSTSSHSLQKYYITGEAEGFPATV

[2] = Plasma concentration in C57BL/6 mouse at 100 mg/kg, po measured after 0.5 hrs by LC/MS-MS analysis; type: ADME, organism-based
Summary of the method: (§1)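 PK screen in female C57BL/6 mice (N = 3 per time point). Dosed by gavage at 100 mg/kg in HPβD/PEG-400. Plasma and brain were taken from perfused mice at 30 and 120 min. Quantified by LC-MS/MS in MRM mode, with standard curves in each matrix and a common internal standard. Values are mean and s.d.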

[3] = AUClast in CD-1 mouse plasma at 50 mg/kg, po measured upto 24 hrs by LC-MS/MS analysis; details: in vivo
[4] = Tmax in CD-1 mouse plasma at 50 mg/kg, po measured upto 24 hrs by LC-MS/MS analysis; details: in vivo
MCF7:TAM1 [5] = experiment: Antitumor activity against human MCF7:TAM1 cells xenografted in athymic nude mouse assessed as tumor regression at 100 mg/kg, po measured after 4 weeks; type: functional, organism-based
Summary of the method: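 MCF7:TAM1 cells were implanted into mammary fat pads of ovariectomized 4–6-week-old athymic nude mice carrying subcutaneous E2 silastic capsules (1.0 cm). Dosing was 100 mg/kg/day p.o. in 10% HPCD/PEG-400 (9:1). Tumor area was measured weekly by calipers as (length/2)×(width/2)×π.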

Rattus norvegicus = experiment: Induction of uterotrophic activity in Sprague-Dawley rat assessed as increase in uterine weight at 10 mg/kg, po administered for 3 days and measured after 24 hrs of last dosing by hematoxylin eosin staining based imaging analysis; type: functional, organism-based
Summary of the method: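 Female Sprague-Dawley rats were dosed from day 19 of age once daily for 3 days: 10 mg/kg p.o. in 2% Tween 80/0.5% methylcellulose. EE2 (0.1 mg/kg p.o., peanut oil) was the positive control. Uteri were excised and weighed 24 h after the last dose; one half was fixed in 4% paraformaldehyde for H&E histology.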

Estrogen receptor = biological target: T2, Estrogen receptor (Homo sapiens, UniProt P03372); experiment: Inhibition of ERalpha in human MCF7:WS8 cells assessed as increase in degradation of ERalpha incubated for 24 hrs by In-Cell Western assay; type: cell-based
T2 sequence (P03372 whole entry): T1 sequence (whole entry)
Summary of the method: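 MCF7:WS8 cells were estrogen-stripped for 2 days and plated at 2.5 × 10^4 per well. ERα was detected by in-cell western (H10 antibody), with signal normalized to CellTag 700.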

[6] = Half life in CD-1 mouse plasma at 50 mg/kg, po measured upto 24 hrs by LC-MS/MS analysis; details: in vivo
[7] = Drug concentration in C57BL/6 mouse brain at 100 mg/kg, po measured after 0.5 hrs by LC/MS-MS analysis; type: ADME, organism-based; details: read-out: Drug uptake; summary of the method: as §1
[8] = MRT (0 to infinity) in CD-1 mouse plasma at 50 mg/kg, po measured upto 24 hrs by LC-MS/MS analysis; details: in vivo
[9] = biological target: T1, Estrogen receptor (Homo sapiens); experiment: Inhibition of ERalpha in human MCF7:WS8 cells assessed as increase in degradation of ERalpha incubated for 24 hrs by In-Cell Western assay relative to control; type: cell-based
Summary of the method: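 MCF7:WS8 cells were estrogen-stripped for 2 days and plated at 2.5 × 10^4 per well. After 48 h they were treated for 24 h. ERα was detected by in-cell western (H10 antibody), with signal normalized to CellTag 700.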

[10] = Drug concentration in C57BL/6 mouse brain at 100 mg/kg, po measured after 2 hrs by LC/MS-MS analysis; type: ADME, organism-based; details: read-out: Drug uptake; summary of the method: as §1
[11] = AUClast in C57BL/6 mouse brain at 50 mg/kg, po measured upto 24 hrs by LC-MS/MS analysis; type: ADME, organism-based; parameters: dose 50 mg/kg, time < 24 hr, route oral; details: in vivo
Summary of the method: (§2)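 Full PK run by a contract lab. Dosing was 50 mg/kg p.o. in water and 10% SBE-β-CD/PEG-400 (9:1 v/v), and 5 mg/kg i.v. Sampling at 0.25, 0.5, 1, 2, 4, 8 and 24 h (N = 5). Plasma samples were diluted in 50% acetonitrile and quantified by LC-MS/MS against standards serially diluted in 50% acetonitrile. Brain was also sampled after the oral dose.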

[12] = AUC (0 to infinity) in CD-1 mouse plasma at 50 mg/kg, po measured upto 24 hrs by LC-MS/MS analysis; details: in vivo
T47D = experiment: Cytotoxicity against human T47D 3D spheroid cells assessed as reduction in tumor cell viability at 10 nM incubated for 14 days by celltiter-glo 3D cell viability assay
cells = details: Homo sapiens, MCF7:5C, 168 h, read-out: pIC50 (converted)
[13] = AUClast/D in C57BL/6 mouse plasma at 50 mg/kg, po measured upto 24 hrs by LC-MS/MS analysis; type: ADME, organism-based; details: in vivo; summary of the method: as §2
MCF7:TAM1 [14] = experiment: Cytotoxicity against human MCF7:TAM1 3D spheroid cells assessed as reduction in tumor cell viability at 10 nM incubated for 14 days by celltiter-glo 3D cell viability assay
[15] = AUC extrapolated from the last time point to infinity in CD-1 mouse plasma at 50 mg/kg, po measured upto 24 hrs by LC-MS/MS analysis; details: in vivo
[16] = Cmax in C57BL/6 mouse brain at 50 mg/kg, po measured upto 24 hrs by LC-MS/MS analysis; type: ADME, organism-based; parameters: dose 50 mg/kg, route oral; details: in vivo; summary of the method: as §2
[17] = AUC (0 to infinity) in C57BL/6 mouse brain at 50 mg/kg, po measured upto 24 hrs by LC-MS/MS analysis; type: ADME, organism-based; parameters: dose 50 mg/kg, route oral, time infinity; details: in vivo; summary of the method: as §2

- Activity [1]: inactive
- concentration at 0.5 h [2]: 2490 nM
- AUClast [3]: 1678 ng·h/mL
- Tmax [4]: 1 h
- IC50 (Estrogen receptor): 1.02 nM
- t1/2 [6]: 4.48 h
- concentration at 0.5 h [7]: 1630 nM
- MRT [8]: 6.05 h
- Efficacy [9]: 92%
- concentration at 2 h [10]: 1250 nM
- AUClast [11]: 2106 ng·h/mL
- AUC [12]: 2292 ng·h/mL
- IC50 (cells): 0.347 nM
- AUClast/dose [13]: 33.6 ng·h/mL
- %AUCextra [15]: 26.8%
- Cmax [16]: 635 ng/mL
- AUC [17]: 3450 ng·h/mL
SMILES: Cc1cc(F)cc(C)c1C(=O)c1sc2cc(O)ccc2c1Oc1ccc(OC2CN(CCCF)C2)cc1
- Activity (MCF7:TAM1 [5]): Active
- Activity (Rattus norvegicus): inactive
- Activity (T47D): Active
- Activity (MCF7:TAM1 [14]): Active
